{"data": "Assay results gathered from unrelated publications", "target": "Receptor tyrosine-protein kinase erbB-3 (ERBB3, Homo sapiens, UniProt P21860)", "note": "Protocols differ between the studies behind these lines."}
{"Structure (SMILES)": "CCOC(=O)c1cc2cc(-c3cc(C(=O)NCc4ccc(C(=O)O)cc4)nn3C)ccc2[nH]1", "test": "cell-free assay, competition with immobilised ligand", "conditions": "0.1 µM", "remaining binding": "81%"}
{"Structure (SMILES)": "COc1ncc2cc3ccccc3nc2c1C#N", "test": "cell-free assay, competition with immobilised ligand", "conditions": "5 µM", "remaining binding": "76%"}
{"Structure (SMILES)": "O=C(NCc1ncc(C(F)(F)F)cc1Cl)c1ccc2c(c1)C1(CCS(=O)(=O)CC1)[C@H](C1CC1)N2S(=O)(=O)c1ccc(F)cc1", "test": "cell-free assay, competition with immobilised ligand", "conditions": "1 µM", "remaining binding": "100%"}
{"Structure (SMILES)": "c1cncc(-c2cccc(Nc3nccc(NC4CCCCC4)n3)c2)c1", "test": "binding, competition with immobilised ligand", "conditions": "10 µM", "remaining binding": "84%"}
{"Structure (SMILES)": "FC(F)(F)Oc1cccc(-c2cnc3ccc(-c4ccncc4)nn23)c1", "test": "cell-free assay, competition with immobilised ligand", "conditions": "5 µM", "remaining binding": "19%"}
{"Structure (SMILES)": "N[C@@H]1CCN(c2nccc(-c3cnn4ncccc34)n2)C1", "test": "binding", "conditions": "1 µM", "remaining binding": "100%"}
{"Structure (SMILES)": "O=C(c1ccc(Nc2nccc(-c3cc4ccccc4s3)n2)cc1)N1CCC(N2CCCC2)CC1", "test": "binding, competition with immobilised ligand", "conditions": "1 µM", "remaining binding": "100%"}
{"Structure (SMILES)": "O=C(Nc1ccc(Oc2ccc(F)cc2)cc1)N1CCc2ncccc2[C@H]1c1ccc(F)cc1", "test": "cell-free assay, competition with immobilised ligand", "conditions": "1 µM", "remaining binding": "100%"}
{"Structure (SMILES)": "COc1cnc(Nc2cccc(S(N)(=O)=O)c2)nc1N1CCN(c2ccccc2)CC1", "test": "binding, competition with immobilised ligand", "conditions": "1 µM", "remaining binding": "88%"}
{"Structure (SMILES)": "C[C@H](c1ccc(F)cc1)N(Cc1cccc(C(=O)O)c1)C(=O)c1cnc2ccccc2c1", "test": "cell-free assay, competition with immobilised ligand", "conditions": "1 µM", "remaining binding": "68%"}
{"Structure (SMILES)": "F[C@@H]1CCN(c2nccc(-c3cnn4ncccc34)n2)C1", "test": "binding", "conditions": "1 µM", "remaining binding": "100%"}
{"Structure (SMILES)": "Cc1noc([C@H]2C[C@@H](c3ccc(C(F)(F)F)cc3)CN(C(=O)N3CCS(=O)(=O)C3)C2)n1", "test": "cell-free assay, competition with immobilised ligand", "conditions": "1 µM", "remaining binding": "100%"}
{"Structure (SMILES)": "CN(C)c1ncc(F)c(-c2cnn3ncccc23)n1", "test": "binding", "conditions": "1 µM", "remaining binding": "100%"}
{"Structure (SMILES)": "CC(=O)N1CCC(c2ccc(C(=O)NC(=N)N)cc2C(F)(F)F)CC1", "test": "cell-free assay, competition with immobilised ligand", "conditions": "1 µM", "remaining binding": "98%"}
{"Structure (SMILES)": "COc1cnc(Nc2cccc(S(N)(=O)=O)c2)nc1N1CCN(c2ccccc2)C(=O)C1", "test": "binding, competition with immobilised ligand", "conditions": "1 µM", "remaining binding": "98%"}
{"Structure (SMILES)": "C[C@H]1CCN(c2nccc(-c3cnn4ncccc34)n2)C1", "test": "binding", "conditions": "1 µM", "remaining binding": "100%"}
{"Structure (SMILES)": "O=C(NCCCN1CCOCC1)c1ccc(Nc2ncc(Cl)c(-c3ccc(Cl)s3)n2)cc1", "test": "binding, competition with immobilised ligand", "conditions": "1 µM", "remaining binding": "91%"}
{"Structure (SMILES)": "O=C(Nc1c[nH]nc1C(=O)NC1CCNCC1)c1cc(F)cc(F)c1", "test": "binding, competition with immobilised ligand", "conditions": "1 µM", "remaining binding": "86%"}
{"Structure (SMILES)": "CN(c1nccc(-c2cnn3ncccc23)n1)C1CC1", "test": "binding", "conditions": "1 µM", "remaining binding": "100%"}
{"Structure (SMILES)": "C=CC(=O)N1CCC(C(=O)NCC(=O)N2CCN(c3nc(-c4cnc(N)nc4C(F)F)nc(N4CCOCC4)n3)CC2)CC1", "test": "binding, competition with immobilised ligand", "conditions": "1 µM", "remaining binding": "84%"}
{"Structure (SMILES)": "CN(CCCC(F)(F)F)c1nccc(-c2cnn3ncccc23)n1", "test": "binding", "conditions": "1 µM", "remaining binding": "100%"}
{"Structure (SMILES)": "O=C(NCCCN1CCOCC1)c1ccc(Nc2nccc(-c3cc4ccccc4s3)n2)cc1", "test": "binding, competition with immobilised ligand", "conditions": "1 µM", "remaining binding": "86%"}
